ChEMBL document CHEMBL3864121, “Development of ebsulfur analogues as potent antibacterials against methicillin-resistant Staphylococcus aureus” (Bioorg Med Chem, 2016)
≈ marks a conversion by molar mass, not a printed value. Calls of active or inactive are those of the source. No cut-off for these calls is given here.

Legend:
Format in all cases: functional
Staphylococcus aureus [1] = assay: Antibacterial activity against methicillin-sensitive Staphylococcus aureus ATCC 6538 measured after overnight incubation by broth double-dilution method
Procedure, shortened: (§1)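 MIC by broth double-dilution in liquid Mueller-Hinton medium. Values are reported in µg/mL.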

Staphylococcus aureus [2] = assay: Antibacterial activity against methicillin-sensitive Staphylococcus aureus ATCC 25923 measured after overnight incubation by broth double-dilution method; procedure, shortened: as §1
Staphylococcus aureus [3] = assay: Antibacterial activity against methicillin-sensitive Staphylococcus aureus ATCC 29213 measured after overnight incubation by broth double-dilution method; procedure, shortened: as §1
Staphylococcus aureus [4] = assay: Antibacterial activity against methicillin-resistant Staphylococcus aureus ATCC 33591 measured after overnight incubation by broth double-dilution method; procedure, shortened: as §1
Staphylococcus aureus [5] = assay: Antibacterial activity against methicillin-resistant Staphylococcus aureus 1 measured after overnight incubation by broth double-dilution method; procedure, shortened: as §1
Staphylococcus aureus [6] = assay: Antibacterial activity against methicillin-resistant Staphylococcus aureus 2 measured after overnight incubation by broth double-dilution method; procedure, shortened: as §1
Staphylococcus aureus [7] = assay: Antibacterial activity against methicillin-resistant Staphylococcus aureus BRS3 measured after overnight incubation by broth double-dilution method; procedure, shortened: as §1
Staphylococcus aureus [8] = assay: Antibacterial activity against methicillin-resistant Staphylococcus aureus C1 measured after overnight incubation by broth double-dilution method; procedure, shortened: as §1
Staphylococcus aureus [9] = assay: Antibacterial activity against methicillin-resistant Staphylococcus aureus C2 measured after overnight incubation by broth double-dilution method; procedure, shortened: as §1
Staphylococcus aureus [10] = assay: Antibacterial activity against methicillin-resistant Staphylococcus aureus C7 measured after overnight incubation by broth double-dilution method; procedure, shortened: as §1
Staphylococcus aureus [11] = assay: Antibacterial activity against methicillin-resistant Staphylococcus aureus C14 measured after overnight incubation by broth double-dilution method; procedure, shortened: as §1
Staphylococcus aureus [12] = assay: Antibacterial activity against methicillin-resistant Staphylococcus aureus C16 measured after overnight incubation by broth double-dilution method; procedure, shortened: as §1
Staphylococcus aureus [13] = assay: Antibacterial activity against methicillin-resistant Staphylococcus aureus C19 measured after overnight incubation by broth double-dilution method; procedure, shortened: as §1
Staphylococcus aureus [14] = assay: Antibacterial activity against methicillin-resistant Staphylococcus aureus G1 measured after overnight incubation by broth double-dilution method; procedure, shortened: as §1
Staphylococcus aureus [15] = assay: Antibacterial activity against methicillin-resistant Staphylococcus aureus G6 measured after overnight incubation by broth double-dilution method; procedure, shortened: as §1
Staphylococcus aureus [16] = assay: Antibacterial activity against methicillin-resistant Staphylococcus aureus G12 measured after overnight incubation by broth double-dilution method; procedure, shortened: as §1
Staphylococcus aureus [17] = assay: Antibacterial activity against methicillin-resistant Staphylococcus aureus G14 measured after overnight incubation by broth double-dilution method; procedure, shortened: as §1
Staphylococcus aureus [18] = assay: Antibacterial activity against methicillin-resistant Staphylococcus aureus NRS4 measured after overnight incubation by broth double-dilution method; procedure, shortened: as §1
Staphylococcus aureus [19] = assay: Antibacterial activity against methicillin-resistant Staphylococcus aureus NRS51 measured after overnight incubation by broth double-dilution method; procedure, shortened: as §1
Staphylococcus aureus [20] = assay: Antibacterial activity against methicillin-resistant Staphylococcus aureus NRS77 measured after overnight incubation by broth double-dilution method; procedure, shortened: as §1
Staphylococcus aureus [21] = assay: Antibacterial activity against methicillin-resistant Staphylococcus aureus S14 measured after overnight incubation by broth double-dilution method; procedure, shortened: as §1
Staphylococcus aureus [22] = assay: Antibacterial activity against methicillin-resistant Staphylococcus aureus S17 measured after overnight incubation by broth double-dilution method; procedure, shortened: as §1
Staphylococcus aureus [23] = assay: Antibacterial activity against methicillin-resistant Staphylococcus aureus S22 measured after overnight incubation by broth double-dilution method; procedure, shortened: as §1
Staphylococcus aureus [24] = assay: Antibacterial activity against methicillin-resistant Staphylococcus aureus S24 measured after overnight incubation by broth double-dilution method; procedure, shortened: as §1
Staphylococcus aureus [25] = assay: Antibacterial activity against methicillin-resistant Staphylococcus aureus USA100 measured after overnight incubation by broth double-dilution method; procedure, shortened: as §1
Staphylococcus aureus [26] = assay: Antibacterial activity against methicillin-resistant Staphylococcus aureus USA200 measured after overnight incubation by broth double-dilution method; procedure, shortened: as §1
Staphylococcus aureus [27] = assay: Antibacterial activity against methicillin-resistant Staphylococcus aureus USA300 measured after overnight incubation by broth double-dilution method; procedure, shortened: as §1
Staphylococcus aureus [28] = assay: Antibacterial activity against methicillin-resistant Staphylococcus aureus USA600 measured after overnight incubation by broth double-dilution method; procedure, shortened: as §1
[29] = system: Staphylococcus epidermidis; assay: Antibacterial activity against Staphylococcus epidermidis ATCC 35984 measured after overnight incubation by broth double-dilution method; details: RP62A
Procedure, shortened: (§2)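 MIC by broth double-dilution in Mueller-Hinton medium. Re-testing at the time-kill inoculum used 1×10^6 CFU/mL.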

Enterococcus faecalis [30] = assay: Antibacterial activity against Enterococcus faecalis ATCC 29212 measured after overnight incubation by broth double-dilution method; procedure, shortened: as §2
Enterococcus faecalis [31] = assay: Antibacterial activity against Enterococcus faecalis ATCC 49533 measured after overnight incubation by broth double-dilution method; procedure, shortened: as §2
Enterococcus faecium = assay: Antibacterial activity against Enterococcus faecium BM4105-RF measured after overnight incubation by broth double-dilution method; procedure, shortened: as §1
Enterococcus = assay: Antibacterial activity against Vancomycin-resistant Enterococcus measured after overnight incubation by broth double-dilution method; procedure, shortened: as §1
Listeria monocytogenes = assay: Antibacterial activity against Listeria monocytogenes ATCC 19115 measured after overnight incubation by broth double-dilution method; procedure, shortened: as §2
[32] = system: Mycolicibacterium smegmatis; assay: Antibacterial activity against Mycobacterium smegmatis MC2-155 measured after overnight incubation by broth double-dilution method; details: str. MC2 155; procedure, shortened: as §1
Staphylococcus aureus [33] = assay: Antibacterial activity against methicillin-resistant Staphylococcus aureus S22 using 1 10^6CFU/ml measured after overnight incubation by broth double-dilution method

SMILES	MIC (Staphylococcus aureus [1]) [µg/mL]	MIC (Staphylococcus aureus [2]) [µg/mL]	MIC (Staphylococcus aureus [3]) [µg/mL]	MIC (Staphylococcus aureus [4]) [µg/mL]	MIC (Staphylococcus aureus [5]) [µg/mL]	MIC (Staphylococcus aureus [6]) [µg/mL]	MIC (Staphylococcus aureus [7]) [µg/mL]	MIC (Staphylococcus aureus [8]) [µg/mL]	MIC (Staphylococcus aureus [9]) [µg/mL]	MIC (Staphylococcus aureus [10]) [µg/mL]	MIC (Staphylococcus aureus [11]) [µg/mL]	MIC (Staphylococcus aureus [12]) [µg/mL]	MIC (Staphylococcus aureus [13]) [µg/mL]	MIC (Staphylococcus aureus [14]) [µg/mL]	MIC (Staphylococcus aureus [15]) [µg/mL]	MIC (Staphylococcus aureus [16]) [µg/mL]	MIC (Staphylococcus aureus [17]) [µg/mL]	MIC (Staphylococcus aureus [18]) [µg/mL]	MIC (Staphylococcus aureus [19]) [µg/mL]	MIC (Staphylococcus aureus [20]) [µg/mL]	also measured
CCCCCn1sc2ccccc2c1=O	7.8 (≈ 35.2 µM)	3.9 (≈ 17.6 µM)	3.9 (≈ 17.6 µM)	1 (≈ 4.52 µM)	0.5 (≈ 2.26 µM)	2 (≈ 9.04 µM)	3.9 (≈ 17.6 µM)	2 (≈ 9.04 µM)	2 (≈ 9.04 µM)	2 (≈ 9.04 µM)	3.9 (≈ 17.6 µM)	7.8 (≈ 35.2 µM)	1 (≈ 4.52 µM)	0.5 (≈ 2.26 µM)	2 (≈ 9.04 µM)	2 (≈ 9.04 µM)	2 (≈ 9.04 µM)	2 (≈ 9.04 µM)	3.9 (≈ 17.6 µM)	2 (≈ 9.04 µM)	MIC (Staphylococcus aureus [21]): ≤ 0.25 µg/mL; MIC (Staphylococcus aureus [22]): 2 µg/mL (≈ 9.04 µM); MIC (Staphylococcus aureus [23]): 3.9 µg/mL (≈ 17.6 µM); MIC (Staphylococcus aureus [24]): 3.9 µg/mL (≈ 17.6 µM); MIC (Staphylococcus aureus [25]): 3.9 µg/mL (≈ 17.6 µM); MIC (Staphylococcus aureus [26]): 3.9 µg/mL (≈ 17.6 µM); MIC (Staphylococcus aureus [27]): 3.9 µg/mL (≈ 17.6 µM); MIC (Staphylococcus aureus [28]): 3.9 µg/mL (≈ 17.6 µM); MIC [29]: 3.9 µg/mL (≈ 17.6 µM); MIC (Enterococcus faecalis [30]): 7.8 µg/mL (≈ 35.2 µM); MIC (Enterococcus faecalis [31]): > 125 µg/mL; MIC (Enterococcus faecium): 15.6 µg/mL (≈ 70.5 µM); MIC (Enterococcus): 1 µg/mL (≈ 4.52 µM); MIC (Listeria monocytogenes): 3.9 µg/mL (≈ 17.6 µM); MIC [32]: 2 µg/mL (≈ 9.04 µM); Activity (Staphylococcus aureus [33]): Active
CC(C)Cn1sc2ccccc2c1=O	7.8 (≈ 37.6 µM)	125 (≈ 603 µM)	15.6 (≈ 75.3 µM)	> 125	7.8 (≈ 37.6 µM)	15.6 (≈ 75.3 µM)	7.8 (≈ 37.6 µM)	7.8 (≈ 37.6 µM)	7.8 (≈ 37.6 µM)	7.8 (≈ 37.6 µM)	7.8 (≈ 37.6 µM)	7.8 (≈ 37.6 µM)	7.8 (≈ 37.6 µM)	3.9 (≈ 18.8 µM)	7.8 (≈ 37.6 µM)	7.8 (≈ 37.6 µM)	7.8 (≈ 37.6 µM)	7.8 (≈ 37.6 µM)	7.8 (≈ 37.6 µM)	7.8 (≈ 37.6 µM)	MIC (Staphylococcus aureus [21]): 2 µg/mL (≈ 9.65 µM); MIC (Staphylococcus aureus [22]): 7.8 µg/mL (≈ 37.6 µM); MIC (Staphylococcus aureus [23]): 7.8 µg/mL (≈ 37.6 µM); MIC (Staphylococcus aureus [24]): 7.8 µg/mL (≈ 37.6 µM); MIC (Staphylococcus aureus [25]): 7.8 µg/mL (≈ 37.6 µM); MIC (Staphylococcus aureus [26]): 7.8 µg/mL (≈ 37.6 µM); MIC (Staphylococcus aureus [27]): 7.8 µg/mL (≈ 37.6 µM); MIC (Staphylococcus aureus [28]): 7.8 µg/mL (≈ 37.6 µM); MIC [29]: 7.8 µg/mL (≈ 37.6 µM); MIC (Enterococcus faecalis [30]): 7.8 µg/mL (≈ 37.6 µM); MIC (Enterococcus faecalis [31]): 15.6 µg/mL (≈ 75.3 µM); MIC (Enterococcus faecium): 7.8 µg/mL (≈ 37.6 µM); MIC (Enterococcus): 3.9 µg/mL (≈ 18.8 µM); MIC (Listeria monocytogenes): > 125 µg/mL; MIC [32]: 3.9 µg/mL (≈ 18.8 µM)
O=c1c2ccccc2[s+]([O-])n1C1CCCCCCC1 (stereo unspecified)	> 125	> 125	> 125	> 125	> 125	> 125	> 125	> 125	> 125	> 125	> 125	> 125	> 125	> 125	> 125	> 125	> 125	> 125	> 125	> 125	MIC (Staphylococcus aureus [21]): > 125 µg/mL; MIC (Staphylococcus aureus [22]): > 125 µg/mL; MIC (Staphylococcus aureus [23]): > 125 µg/mL; MIC (Staphylococcus aureus [24]): 125 µg/mL (≈ 451 µM); MIC (Staphylococcus aureus [25]): > 125 µg/mL; MIC (Staphylococcus aureus [26]): > 125 µg/mL; MIC (Staphylococcus aureus [27]): > 125 µg/mL; MIC (Staphylococcus aureus [28]): > 125 µg/mL; MIC [29]: > 125 µg/mL; MIC (Enterococcus faecalis [30]): > 125 µg/mL; MIC (Enterococcus faecalis [31]): > 125 µg/mL; MIC (Enterococcus faecium): > 125 µg/mL; MIC (Enterococcus): > 125 µg/mL; MIC (Listeria monocytogenes): > 125 µg/mL; MIC [32]: > 125 µg/mL
O=c1c2ccccc2sn1-c1ccc(Cl)cc1	3.9 (≈ 14.9 µM)	2 (≈ 7.64 µM)	2 (≈ 7.64 µM)	1 (≈ 3.82 µM)	1 (≈ 3.82 µM)	1 (≈ 3.82 µM)	3.9 (≈ 14.9 µM)	2 (≈ 7.64 µM)	1 (≈ 3.82 µM)	1 (≈ 3.82 µM)	3.9 (≈ 14.9 µM)	3.9 (≈ 14.9 µM)	1 (≈ 3.82 µM)	2 (≈ 7.64 µM)	2 (≈ 7.64 µM)	2 (≈ 7.64 µM)	1 (≈ 3.82 µM)	3.9 (≈ 14.9 µM)	3.9 (≈ 14.9 µM)	3.9 (≈ 14.9 µM)	MIC (Staphylococcus aureus [21]): ≤ 0.25 µg/mL; MIC (Staphylococcus aureus [22]): 1 µg/mL (≈ 3.82 µM); MIC (Staphylococcus aureus [23]): 2 µg/mL (≈ 7.64 µM); MIC (Staphylococcus aureus [24]): 1 µg/mL (≈ 3.82 µM); MIC (Staphylococcus aureus [25]): 2 µg/mL (≈ 7.64 µM); MIC (Staphylococcus aureus [26]): 2 µg/mL (≈ 7.64 µM); MIC (Staphylococcus aureus [27]): 3.9 µg/mL (≈ 14.9 µM); MIC (Staphylococcus aureus [28]): 2 µg/mL (≈ 7.64 µM); MIC [29]: 1 µg/mL (≈ 3.82 µM); MIC (Enterococcus faecalis [30]): 62.5 µg/mL (≈ 239 µM); MIC (Enterococcus faecalis [31]): > 125 µg/mL; MIC (Enterococcus faecium): 31.3 µg/mL (≈ 120 µM); MIC (Enterococcus): 0.5 µg/mL (≈ 1.91 µM); MIC (Listeria monocytogenes): 1 µg/mL (≈ 3.82 µM); MIC [32]: 3.9 µg/mL (≈ 14.9 µM)
